Test results: ChEMBL document CHEMBL1147266, “New dammarane triterpenes from the aerial parts of Ibicella lutea grown in Argentina” (J Nat Prod, 2003)
In brackets after ≈: the same amount, converted by molar mass.

How the values were obtained:
Type in all cases: functional, cell-based
A549 = experiment: Cytotoxicity against human A549 cells after 3 days by crystal violet staining; conditions: A549, 72 h
Summary of the method: (§1)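 Cells kept in log-phase growth in EMEM with nonessential amino acids, 2.0 mM L-glutamine, 5% FCS, 10^-2 M NaHCO3 and penicillin/streptomycin. Trypsin-harvested cells seeded at 1×10^4/well in 24-well dishes with graded sample concentrations, drug-free growth controls included, in duplicate. Incubated 3 days at 37 °C, 5% CO2, then crystal violet stained for approximate IC50. Coulter counts of trypsinized cells gave %G dose-response curves for IC50.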

[1] = Cytotoxicity against human H116 cells after 3 days by crystal violet staining; conditions: H116, 72 h; summary of the method: as §1
PSN1 = experiment: Cytotoxicity against human PSN1 cells after 3 days by crystal violet staining; conditions: PSN1, 72 h; summary of the method: as §1
T98G = experiment: Cytotoxicity against human T98G cells after 3 days by crystal violet staining; conditions: 72 h; summary of the method: as §1
HT-29 = experiment: Cytotoxicity against human HT-29 cells after 3 days by crystal violet staining; conditions: HT-29, 72 h; summary of the method: as §1

SMILES | IC50 (A549) | IC50 [1] | IC50 (PSN1) | IC50 (T98G) | IC50 (HT-29)
CC(=O)O[C@H]1CC[C@]2(C)[C@H]3C[C@@H](OC(C)=O)[C@@H]4[C@@H]([C@]5(C)CC[C@@H](C(C)(C)O)O5)CC[C@@]4(C)[C@]3(C)CC[C@H]2C1(C)C | 5 µg/mL (≈ 8.92 µM) | 5 µg/mL (≈ 8.92 µM) | – | – | –
CC(=O)O[C@H]1CC[C@]2(C)[C@H]3C[C@@H](O)[C@@H]4[C@@H]([C@]5(C)CC[C@@H](C(C)(C)O)O5)CC[C@@]4(C)[C@]3(C)CC[C@H]2C1(C)C | > 5 µg/mL | > 5 µg/mL | > 5 µg/mL | > 5 µg/mL | –
CC(=O)O[C@H]1CC[C@]2(C)[C@H]3C[C@@H](OC(C)=O)[C@@H]4[C@@H]([C@]5(C)CC[C@@H](C(C)(C)OC(C)=O)O5)CC[C@@]4(C)[C@]3(C)CC[C@H]2C1(C)C | > 5 µg/mL | > 5 µg/mL | > 5 µg/mL | > 5 µg/mL | –
CC(C)(O)[C@H]1CC[C@@](C)([C@H]2CC[C@]3(C)[C@@H]2[C@H](O)C[C@@H]2[C@@]4(C)[C@H](O)C[C@@H](O)C(C)(C)[C@@H]4CC[C@]23C)O1 | > 10 µg/mL | > 10 µg/mL | – | – | > 10 µg/mL
CC(=O)O[C@@H]1C[C@@H]2[C@@]3(C)[C@H](OC(C)=O)C[C@@H](OC(C)=O)C(C)(C)[C@@H]3CC[C@@]2(C)[C@]2(C)CC[C@H]([C@]3(C)CC[C@H](C(C)(C)OC(C)=O)O3)[C@@H]12 | – | 5 µg/mL (≈ 7.57 µM) | – | – | –
CC(=O)O[C@@H]1C[C@@H]2[C@@]3(C)[C@H](OC(C)=O)C[C@@H](OC(C)=O)C(C)(C)[C@@H]3CC[C@@]2(C)[C@]2(C)CC[C@H]([C@]3(C)CC[C@H](C(C)(C)O)O3)[C@@H]12 (relative stereo) | > 5 µg/mL | > 5 µg/mL | > 5 µg/mL | > 5 µg/mL | –
CC(=O)O[C@@H]1C[C@@H](OC(C)=O)[C@]2(C)[C@H]3C[C@@H](O)[C@@H]4[C@@H]([C@]5(C)CC[C@H](C(C)(C)O)O5)CC[C@@]4(C)[C@]3(C)CC[C@H]2C1(C)C (relative stereo) | > 10 µg/mL | > 10 µg/mL | – | – | > 10 µg/mL
CC(C)(O)[C@@H]1CC[C@@](C)([C@H]2CC[C@]3(C)[C@@H]2[C@H](O)C[C@@H]2[C@@]4(C)CC[C@H](O)C(C)(C)[C@@H]4CC[C@]23C)O1 (relative stereo) | 5 µg/mL (≈ 10.5 µM) | 5 µg/mL (≈ 10.5 µM) | – | – | –
CC(=O)O[C@@H]1C[C@@H](O)[C@]2(C)[C@H]3C[C@@H](O)[C@@H]4[C@@H]([C@]5(C)CC[C@H](C(C)(C)O)O5)CC[C@@]4(C)[C@]3(C)CC[C@H]2C1(C)C (relative stereo) | > 10 µg/mL | > 10 µg/mL | – | – | > 10 µg/mL
